Assay results from different studies.
Compare with care: the assays were run in different laboratories.
Organism: Mycolicibacterium smegmatis
Read-out: microbial growth

CCCCCc1ccc(-c2c[nH]c(N)n2)cc1  MIC (ATCC700084 MC^2155; 48 h): 200 µM
NNC(=O)c1ccncc1  MIC (resazurin; MC^2155; 24 h): 5 µg/mL
Cc1nc2sc3ccccc3n2c1C(=O)N1CCN(Cc2cn(-c3ccc([N+](=O)[O-])cc3)nn2)CC1  IC50 (72 h): > 128 µM
CC(C)=CCC/C(C)=C/C(=O)O  IC50 (48 h): > 500 µM
O=C(O)CCCCCC1NC(=O)CS1 (racemic)  MIC90 (MC^2155): 10 µM
Cc1nc2sc3ccccc3n2c1C(=O)N1CCN(Cc2cn(-c3cccc([N+](=O)[O-])c3)nn2)CC1  IC50 (72 h): 44.1 µM
CC(C)=CCC/C(C)=C/CNCCNC1C2CC3CC(C2)CC1C3 (stereo not drawn)  IC50 (48 h): 2.5 µM
Cc1cc(N)c2ccccc2[n+]1CCCCCCCCCC[n+]1c(C)cc(N)c2ccccc21  inhibition zone (disc diffusion; 50 µg/disc): 18 mm
COCCOc1ccc(-c2c[nH]c(N)n2)cc1  MIC (ATCC700084 MC^2155; 48 h): > 200 µM
Cc1nc2sc3ccccc3n2c1C(=O)N1CCN(CCn2cc(-c3ccc(C(C)(C)C)cc3)nn2)CC1  IC50 (72 h): 34.6 µM
CCc1ccc(-c2c[nH]c(N)n2)cc1  MIC (ATCC700084 MC^2155; 48 h): 100 µM
COc1c(N2C[C@@H]3CCCN[C@@H]3C2)c(F)cc2c(=O)c(C(=O)O)cn(C3CC3)c12  MIC90 (ATCC14468): 0.12 µg/mL
